Data from ChEMBL document CHEMBL1140485, “MexAB-OprM specific efflux pump inhibitors in Pseudomonas aeruginosa. Part 7: highly soluble and in vivo active quaternary ammonium analogue D13-9001, a potential preclinical candidate” (Bioorg Med Chem, 2007).
≈ marks a conversion by molar mass, not a printed value.

What was measured:
[1] = Aqueous solubility at pH 6.8; assay type: physicochemical; conditions: buffer
Pseudomonas aeruginosa [2] = assay: Inhibition of Pseudomonas aeruginosa PAM1723 MexAB-OprM assessed as drug level required to decrease MIC of levofloxacin in presence of 0.125% HAS
Method in brief: (§1)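 P. aeruginosa PAM1723 overexpresses MexAB-OprM, with MexCD-OprJ and MexEF-OprN disrupted. The partner antibiotic's MIC was measured with and without inhibitor by NCCLS broth microdilution in Mueller–Hinton broth. Inoculum was 1 × 10⁶ CFU/mL, incubated 18 h at 37 °C, and growth was read visually. The value is the minimum inhibitor concentration that lowers the partner's MIC 8-fold (MPC₈).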

Pseudomonas aeruginosa [3] = assay: Inhibition of Pseudomonas aeruginosa PAM1723 MexAB-OprM assessed as drug level required to decrease MIC of aztreonam; method in brief: as §1
Pseudomonas aeruginosa [4] = assay: Inhibition of Pseudomonas aeruginosa PAM1723 MexAB-OprM assessed as drug level required to decrease MIC of levofloxacin; method in brief: as §1
Mus musculus [5] = assay: Toxicity in mouse assessed as lethal effect at 100 mg/kg, iv; assay type: organism-based; set-up: dose 100 mg/kg, route intravenous; conditions: in vivo
Method in brief: (§2)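 Mice received a single intravenous dose at 50 or 100 mg/kg in groups of three. The read-out was the number of deaths per group.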

[6] = Drug level in cynomolgus monkey serum at 5 mg/kg, iv after 1 hr; assay type: ADME, organism-based, Macaca fascicularis; set-up: dose 5 mg/kg, route intravenous; conditions: read-out: Activity
Method in brief: (§3)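 Monkeys received a 1 h intravenous infusion at 1 or 5 mg/kg in 10 mL/kg saline. Plasma was processed as for the rat samples: centrifuged, stored at −20 °C, then MeCN extraction with propranolol internal standard.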

Rattus norvegicus [7] = assay: Volume of distribution at steady state (0 to infinity) in Sprague-Dawley rat at 1.25 mg/kg, iv; assay type: ADME, organism-based; set-up: dose 1.25 mg/kg, route intravenous; conditions: in vivo
Method in brief: (§4)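 Rats received a 2 h intravenous infusion at 1.25, 5 or 20 mg/kg, given with AZT 1000 mg/kg in 40 mL/kg 0.0005 N NaOH-saline. Blood was drawn at 40, 80 and 120 min into the infusion, then 0.25, 0.5, 1, 2 and 4 h after it ended. Plasma was stored at −20 °C and extracted with MeCN using propranolol as internal standard.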

[8] = AUC (0 to infinity) in cynomolgus monkey at 1 mg/kg, iv; assay type: ADME, organism-based, Macaca fascicularis; set-up: time infinity, dose 1 mg/kg, route intravenous; conditions: plasma
Method in brief: (§5)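 Monkeys given compound alone by 1 h intravenous infusion in 10 mL/kg saline. Plasma prepared and analysed as in the rat study: propranolol internal standard, MeCN extraction, centrifugation.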

[9] = Mean residential time (0 to infinity) in cynomolgus monkey at 1 mg/kg, iv; assay type: ADME, organism-based, Macaca fascicularis; set-up: dose 1 mg/kg, route intravenous; conditions: in vivo; method in brief: as §3
Rattus norvegicus [10] = assay: Volume of distribution at steady state (0 to infinity) in Sprague-Dawley rat at 5 mg/kg, iv; assay type: ADME, organism-based; set-up: dose 5 mg/kg, route intravenous; conditions: in vivo; method in brief: as §4
Rattus norvegicus [11] = assay: Half life in Sprague-Dawley rat at 5 mg/kg, iv; assay type: ADME, organism-based; set-up: dose 5 mg/kg, route intravenous; conditions: in vivo; method in brief: as §4
[12] = Clearance (0 to infinity) in cynomolgus monkey at 5 mg/kg, iv; assay type: ADME, organism-based, Macaca fascicularis; set-up: dose 5 mg/kg, route intravenous; conditions: in vivo; method in brief: as §3
Rattus norvegicus [13] = assay: Mean residential time (0 to infinity) in Sprague-Dawley rat at 20 mg/kg, iv; assay type: ADME, organism-based; set-up: dose 20 mg/kg, route intravenous; conditions: in vivo; method in brief: as §4
[14] = AUC (0 to infinity) in cynomolgus monkey at 5 mg/kg, iv; assay type: ADME, organism-based, Macaca fascicularis; set-up: time infinity, dose 5 mg/kg, route intravenous; conditions: plasma; method in brief: as §5
Rattus norvegicus [15] = assay: Volume of distribution at steady state (0 to infinity) in Sprague-Dawley rat at 20 mg/kg, iv; assay type: ADME, organism-based; set-up: dose 20 mg/kg, route intravenous; conditions: in vivo; method in brief: as §4
Rattus norvegicus [16] = assay: Half life in Sprague-Dawley rat at 1.25 mg/kg, iv; assay type: ADME, organism-based; set-up: dose 1.25 mg/kg, route intravenous; conditions: in vivo; method in brief: as §4
[17] = Mean residential time (0 to infinity) in cynomolgus monkey at 5 mg/kg, iv; assay type: ADME, organism-based, Macaca fascicularis; set-up: dose 5 mg/kg, route intravenous; conditions: in vivo; method in brief: as §3
Rattus norvegicus [18] = assay: Mean residential time (0 to infinity) in Sprague-Dawley rat at 5 mg/kg, iv; assay type: ADME, organism-based; set-up: dose 5 mg/kg, route intravenous; conditions: in vivo; method in brief: as §4
[19] = Clearance (0 to infinity) in cynomolgus monkey at 1 mg/kg, iv; assay type: ADME, organism-based, Macaca fascicularis; set-up: dose 1 mg/kg, route intravenous; conditions: in vivo; method in brief: as §3
[20] = Drug level in Sprague-Dawley rat serum at 20 mg/kg, iv after 2 hrs; assay type: ADME, organism-based; set-up: dose 20 mg/kg, route intravenous; conditions: read-out: Activity; method in brief: as §4
[21] = Volume of distribution at steady state (0 to infinity) in cynomolgus monkey at 5 mg/kg, iv; assay type: ADME, organism-based, Macaca fascicularis; set-up: dose 5 mg/kg, route intravenous; conditions: in vivo, read-out: Vdss; method in brief: as §3
[22] = Half life in cynomolgus monkey at 5 mg/kg, iv; assay type: ADME, organism-based, Macaca fascicularis; set-up: dose 5 mg/kg, route intravenous; conditions: in vivo; method in brief: as §3
Rattus norvegicus [23] = assay: Mean residential time (0 to infinity) in Sprague-Dawley rat at 1.25 mg/kg, iv; assay type: ADME, organism-based; set-up: dose 1.25 mg/kg, route intravenous; conditions: in vivo; method in brief: as §4
[24] = AUC (0 to infinity) in Sprague-Dawley rat at 1.25 mg/kg, iv; assay type: ADME, organism-based; set-up: time infinity, dose 1.25 mg/kg, route intravenous; conditions: plasma
Method in brief: (§6)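 Rats (SD) given compound by 2 h intravenous infusion with AZT 1000 mg/kg, in 40 mL/kg 0.0005 N NaOH-saline. Blood sampled at 40, 80 and 120 min into infusion and 0.25, 0.5, 1, 2 and 4 h after its end. Plasma stored at −20 °C, spiked with propranolol internal standard, extracted with MeCN and centrifuged before analysis.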

[25] = AUC (0 to infinity) in Sprague-Dawley rat at 20 mg/kg, iv; assay type: ADME, organism-based; set-up: time infinity, dose 20 mg/kg, route intravenous; conditions: plasma; method in brief: as §6
[26] = AUC (0 to infinity) in Sprague-Dawley rat at 5 mg/kg, iv; assay type: ADME, organism-based; set-up: time infinity, dose 5 mg/kg, route intravenous; conditions: plasma; method in brief: as §6
[27] = Volume of distribution at steady state (0 to infinity) in cynomolgus monkey at 1 mg/kg, iv; assay type: ADME, organism-based, Macaca fascicularis; set-up: dose 1 mg/kg, route intravenous; conditions: in vivo, read-out: Vdss; method in brief: as §3
[28] = Half life in cynomolgus monkey at 1 mg/kg, iv; assay type: ADME, organism-based, Macaca fascicularis; set-up: dose 1 mg/kg, route intravenous; conditions: in vivo; method in brief: as §3
Rattus norvegicus [29] = assay: Half life in Sprague-Dawley rat at 20 mg/kg, iv; assay type: ADME, organism-based; set-up: dose 20 mg/kg, route intravenous; conditions: in vivo; method in brief: as §4
[30] = Drug level in Sprague-Dawley rat serum at 5 mg/kg, iv after 2 hrs; assay type: ADME, organism-based; set-up: dose 5 mg/kg, route intravenous; conditions: read-out: Activity; method in brief: as §4
[31] = Drug level in cynomolgus monkey serum at 1 mg/kg, iv after 1 hr; assay type: ADME, organism-based, Macaca fascicularis; set-up: dose 1 mg/kg, route intravenous; conditions: read-out: Activity; method in brief: as §3
[32] = Drug level in Sprague-Dawley rat serum at 1.25 mg/kg, iv after 2 hrs; assay type: ADME, organism-based; set-up: dose 1.25 mg/kg, route intravenous; conditions: read-out: Activity; method in brief: as §4
Mus musculus [33] = assay: Toxicity in mouse assessed as lethal effect at 50 mg/kg, iv; assay type: organism-based; set-up: dose 50 mg/kg, route intravenous; conditions: in vivo; method in brief: as §2

CC(C)(C)c1csc(NC(=O)c2ccn3c(=O)c(/C=C/c4nnn[nH]4)c(N4CCC[C@@H](CC(=O)NCC[N+](C)(C)CC(=O)[O-])C4)nc3c2)n1
solubility [1]: 860 µg/mL (≈ 1240 µM)
Activity (Pseudomonas aeruginosa [2]): 8 µg/mL
Activity (Pseudomonas aeruginosa [3]): 4 µg/mL
Activity (Pseudomonas aeruginosa [4]): 4 µg/mL

CC(C)(C)c1csc(NC(=O)c2ccn3c(=O)c(/C=C/c4nnn[nH]4)c(N4CCC[C@@H](OC(=O)NCC[N+](C)(C)CC(N)=O)C4)nc3c2)n1
solubility [1]: 95 µg/mL
Activity (Pseudomonas aeruginosa [2]): 4 µg/mL
Activity (Pseudomonas aeruginosa [3]): 4 µg/mL
Activity (Mus musculus [5]): Non-toxic
Activity (Pseudomonas aeruginosa [4]): 4 µg/mL

CC(C)(C)c1csc(NC(=O)c2ccn3c(=O)c(/C=C/c4nnn[nH]4)c(N4CCC[C@@H](OC(=O)NCC[N+](C)(C)CC(=O)[O-])C4)nc3c2)n1
concentration at 1 h [6]: 7640 ng/mL
Vdss (Rattus norvegicus [7]): 3.049 L/kg
AUC(0-inf) [8]: 1490 ng·h/mL
MRT inf [9]: 36.8 min
Vdss (Rattus norvegicus [10]): 1.712 L/kg
t1/2 (Rattus norvegicus [11]): 10.8 min
clearance [12]: 10.7 mL/min/kg
solubility [1]: 747 µg/mL (≈ 1080 µM)
MRT (Rattus norvegicus [13]): 72.9 min
AUC(0-inf) [14]: 7890 ng·h/mL
Vdss (Rattus norvegicus [15]): 1.71 L/kg
Activity (Pseudomonas aeruginosa [2]): 4 µg/mL
t1/2 (Rattus norvegicus [16]): 13.8 min
MRT inf [17]: 37.5 min
MRT (Rattus norvegicus [18]): 72.54 min
clearance [19]: 11.2 mL/min/kg
Activity (Pseudomonas aeruginosa [3]): 2 µg/mL
concentration at 2 h [20]: 8040 ng/mL
Vd [21]: 0.4 L/kg
half-life [22]: 24.6 min
MRT (Rattus norvegicus [23]): 71.16 min
AUC(0-inf) [24]: 486 ng·h/mL
AUC(0-inf) [25]: 14200 ng·h/mL
AUC(0-inf) [26]: 3530 ng·h/mL
Activity (Mus musculus [5]): Non-toxic
Vd [27]: 0.414 L/kg
half-life [28]: 16.8 min
Activity (Pseudomonas aeruginosa [4]): 2 µg/mL
t1/2 (Rattus norvegicus [29]): 15 min
concentration at 2 h [30]: 1840 ng/mL
concentration at 1 h [31]: 1220 ng/mL
concentration at 2 h [32]: 262 ng/mL

CC(C)(C)c1csc(NC(=O)c2ccn3c(=O)c(/C=C/c4nnn[nH]4)c(N4CCC/C(=C\C(=O)NCC[N+](C)(C)CC(=O)[O-])C4)nc3c2)n1
Activity [1]: Not Active
Activity (Pseudomonas aeruginosa [2]): > 16 µg/mL
Activity (Pseudomonas aeruginosa [3]): 8 µg/mL
Activity (Pseudomonas aeruginosa [4]): 16 µg/mL

CC(C)(C)c1csc(NC(=O)c2ccn3c(=O)c(/C=C/c4nnn[nH]4)c(N4CCC[C@@H](OC(=O)NCC[N+](C)(C)C)C4)nc3c2)n1
Activity (Pseudomonas aeruginosa [2]): 4 µg/mL
Activity (Pseudomonas aeruginosa [3]): 2 µg/mL
Activity (Pseudomonas aeruginosa [4]): 2 µg/mL

CC(C)(C)c1csc(NC(=O)c2ccn3c(=O)c(/C=C/c4nnn[nH]4)c(N4CCC[C@H](OC(=O)NCC[N+](C)(C)C)C4)nc3c2)n1
solubility [1]: 547 µg/mL

CC(C)(C)c1csc(NC(=O)c2ccn3c(=O)c(/C=C/c4nnn[nH]4)c(N4CCC[C@@H](OC(=O)NCCC[N+](C)(C)CC(=O)[O-])C4)nc3c2)n1
solubility [1]: 610 µg/mL (≈ 862 µM)
Activity (Pseudomonas aeruginosa [2]): 4 µg/mL
Activity (Pseudomonas aeruginosa [3]): 2 µg/mL
Activity (Pseudomonas aeruginosa [4]): 4 µg/mL

CC(C)(C)c1csc(NC(=O)c2ccn3c(=O)c(/C=C/c4nnn[nH]4)c(N4CCC[C@@H](OC(N)=O)C4)nc3c2)n1
solubility [1]: 9.2 µg/mL (≈ 16.3 µM)
Activity (Pseudomonas aeruginosa [2]): 2 µg/mL
Activity (Pseudomonas aeruginosa [3]): < 0.25 µg/mL
Activity (Pseudomonas aeruginosa [4]): 0.5 µg/mL

CC(C)(C)c1csc(NC(=O)c2ccn3c(=O)c(/C=C/c4nnn[nH]4)c(N4CCC(OC(=O)NCC[N+](C)(C)CC(=O)[O-])CC4)nc3c2)n1
solubility [1]: 170 µg/mL (≈ 245 µM)
Activity (Pseudomonas aeruginosa [2]): 16 µg/mL
Activity (Pseudomonas aeruginosa [3]): 4 µg/mL
Activity (Pseudomonas aeruginosa [4]): 8 µg/mL

CN(C)CCNC(=O)O[C@@H]1CCCN(c2nc3cc(C(=O)Nc4nc(C(C)(C)C)cs4)ccn3c(=O)c2/C=C/c2nnn[nH]2)C1
Activity (Mus musculus [33]): Non-toxic
Activity (Pseudomonas aeruginosa [2]): 4 µg/mL
Activity (Pseudomonas aeruginosa [3]): 1 µg/mL
Activity (Pseudomonas aeruginosa [4]): 2 µg/mL
